We go through three compounds from ChEMBL document CHEMBL1140177 (J Med Chem, 2008).

Molecules are shown by their SMILES. Converted amounts (≈) assume the structure as drawn.

Series [1] concerns Human immunodeficiency virus 1. In words: Antiviral activity against HIV1 with reverse transcriptase K103N mutant infected in human MT4 cells after 72 hrs in presence of 10% fetal bovine serum. It is filed as functional. Particulars: Human immunodeficiency virus 1, MT4, 72 h; read-out: CIC95. The procedure, abridged:
(§1)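 Mutant HIV-1 spread was assayed in MT-4 human T-lymphoid cells kept in RPMI 1640 with 10% FBS. CIC95 is the concentration that inhibits viral spread by >95%. Values are geometric means of two determinations, or mean with standard deviation where n > 3. Cytotoxicity was checked up to an assay limit of 8.3 µM.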

In series [2] the test system is Human immunodeficiency virus 1. The series is described as follows: Antiviral activity against wild type HIV1 infected in human MT4 cells after 72 hrs in presence of 50% normal human serum. The note with it: Human immunodeficiency virus 1, MT4, 72 h; read-out: CIC95. Format: functional. The procedure, abridged:
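MT-4 human T-lymphoid cells in RPMI 1640 with 50% NHS. CIC95 is the concentration that inhibits viral spread by >95%. Values are either geometric means of two determinations or given with standard deviations for n > 3 or n > 50.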

For series [3], the system named is Human immunodeficiency virus 1. In words: Antiviral activity against wild type HIV1 infected in human MT4 cells after 72 hrs in presence of 10% fetal bovine serum. Particulars: Human immunodeficiency virus 1, MT4, 72 h; read-out: CIC95. Format: functional. The procedure, abridged: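 MT-4 human T-lymphoid cells in RPMI 1640 with 10% FBS. CIC95 is the concentration that inhibits viral spread by >95%. Values are either geometric means of two determinations or given with standard deviations for n > 3 or n > 50.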

In series [4] the test system is Human immunodeficiency virus 1. In words: Antiviral activity against HIV1 with reverse transcriptase Y181C mutant infected in human MT4 cells after 72 hrs in presence of 10% fetal bovine serum. Format: functional. Particulars: Human immunodeficiency virus 1, MT4, 72 h; read-out: CIC95. The procedure, abridged: as §1
Series [5] concerns Human immunodeficiency virus 1. The series is described as follows: Antiviral activity against HIV1 with reverse transcriptase P236L mutant in presence of 40% normal human serum. Format: functional, organism-based.
Series [6] concerns Human immunodeficiency virus 1. In words: Antiviral activity against HIV1 with reverse transcriptase V106A mutant in presence of 40% normal human serum. Format: functional, organism-based.
The test system of series [7] is Canis familiaris. In words: Half life in Beagle dog at 10 mg/kg, po and 2 mg/kg, iv. It is filed as ADME, organism-based, Canis lupus familiaris. Particulars: in vivo. The procedure, abridged: (§2)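 Three beagle dogs, averaged. Oral dose 10 mpk in 0.5% methocel; intravenous dose 2 mpk in DMSO. Individual values within 25% of mean.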
Series [8] in a line: Oral bioavailability in Beagle dog at 10 mg/kg. Format: ADME, organism-based, Canis lupus familiaris. The note with it: in vivo. The procedure, abridged:
as §2

Series [9] relates to Human immunodeficiency virus 1. In words: Antiviral activity against HIV1 with reverse transcriptase L100I mutant in presence of 40% normal human serum. It is filed as functional, organism-based.
The test system of series [10] is Human immunodeficiency virus 1. In words: Antiviral activity against HIV1 with reverse transcriptase Y181C mutant in presence of 40% normal human serum. It is filed as functional, organism-based.
Series [11] is described as follows: AUC in Sprague-Dawley rat at 10 mg/kg, po. The note with it: plasma. It is filed as ADME, organism-based. Further details: dose 10 mg/kg, route oral.
Series [12] concerns Human immunodeficiency virus 1. In words: Antiviral activity against HIV1 with reverse transcriptase K101E/G190A mutant in presence of 40% normal human serum. It is filed as functional, organism-based.
Series [13] can be described thus: Oral bioavailability in rhesus monkey at 10 mg/kg. Particulars: in vivo. Format: ADME, organism-based, Macaca mulatta.
A short description of series [14]: Solubility at pH 2. Particulars: buffer. It is filed as physicochemical.
Series [15] deals with Human immunodeficiency virus 1. In words: Antiviral activity against HIV1 with reverse transcriptase G190A mutant in presence of 40% normal human serum. It is filed as functional, organism-based.
Series [16] relates to Human immunodeficiency virus 1. The series is described as follows: Antiviral activity against HIV1 with reverse transcriptase K103N/Y181C mutant in presence of 40% normal human serum. Format: functional, organism-based.
For series [17], the system named is Human immunodeficiency virus 1. The series is described as follows: Antiviral activity against HIV1 with reverse transcriptase Y181C/G190A mutant in presence of 40% normal human serum. Format: functional, organism-based.
In series [18] the test system is Human immunodeficiency virus 1. The series is described as follows: Antiviral activity against HIV1 with reverse transcriptase K103N/G190A mutant in presence of 40% normal human serum. Format: functional, organism-based.
Series [19] is filed under the species Canis familiaris. In words: Toxicity in cardiovascular dog model assessed as effect on QTc intervals. Format: organism-based, Canis lupus familiaris, Heart. Particulars: in vivo. The procedure, abridged: (§3)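 Conscious dog cardiovascular model, with QTc, heart rate and blood pressure monitored at plasma levels up to 55 µM.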
In series [20] the test system is Human immunodeficiency virus 1. In words: Antiviral activity against HIV1 with reverse transcriptase Y188L mutant in presence of 40% normal human serum. It is filed as functional, organism-based.
Series [21] relates to Human immunodeficiency virus 1. The series is described as follows: Antiviral activity against HIV1 with reverse transcriptase K103N/V179E mutant in presence of 40% normal human serum. It is filed as functional, organism-based.
The subject of series [22] is Human immunodeficiency virus 1. In words: Antiviral activity against wild type HIV1 in presence of 40% normal human serum. It is filed as functional, organism-based. The procedure, abridged: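 Monogram Bioscience PhenoScreen cell-culture assay run with 40% NHS. […] Value is the geometric mean of n = 2.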
For series [23], the species on record is Canis familiaris. The series is described as follows: Toxicity in cardiovascular dog model assessed as effect on heart rate. Format: organism-based, Canis lupus familiaris. Particulars: in vivo. The procedure, abridged: as §3
Series [24] concerns Human immunodeficiency virus 1. The series is described as follows: Antiviral activity against HIV1 with reverse transcriptase V179E mutant in presence of 40% normal human serum. It is filed as functional, organism-based.
Series [25] is filed under the species Canis familiaris. The series is described as follows: Toxicity in cardiovascular dog model assessed as effect on blood pressure. Format: organism-based, Canis lupus familiaris. Particulars: in vivo. The procedure, abridged: as §3
Series [26] is described as follows: Clearance in Beagle dog at 10 mg/kg, po and 2 mg/kg, iv. Format: ADME, organism-based, Canis lupus familiaris. Particulars: in vivo. The procedure, abridged: as §2
Series [27] can be described thus: Clearance in rhesus monkey at 10 mg/kg, po and 2 mg/kg, iv. It is filed as ADME, organism-based, Macaca mulatta. The note with it: in vivo.
Series [28] is described as follows: Clearance in Sprague-Dawley rat at 10 mg/kg, po and 3 mg/kg, iv. Format: ADME, organism-based. The note with it: in vivo. The procedure, abridged: (§4)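 Three Sprague-Dawley rats, averaged. Oral dose 10 mpk in 0.5% methocel; intravenous dose 3 mpk in DMSO. Individual values within 25% of mean.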
The nature of series [29]: Volume of distribution in Beagle dog at 10 mg/kg, po and 2 mg/kg, iv. It is filed as ADME, organism-based, Canis lupus familiaris. The note with it: in vivo. The procedure, abridged:
as §2

The nature of series [30]: Volume of distribution in rhesus monkey at 10 mg/kg, po and 2 mg/kg, iv. Format: ADME, organism-based, Macaca mulatta. The note with it: in vivo.
For series [31], the system named is Human immunodeficiency virus 1. The series is described as follows: Antiviral activity against HIV1 with reverse transcriptase K103N mutant in presence of 40% normal human serum. It is filed as functional, organism-based.
Series [32] is described as follows: Oral bioavailability in Sprague-Dawley rat at 10 mg/kg. Format: ADME, organism-based. The note with it: in vivo.
Series [33] in a line: Volume of distribution in Sprague-Dawley rat at 10 mg/kg, po and 3 mg/kg, iv. The note with it: in vivo. Format: ADME, organism-based. The procedure, abridged: as §4
In another series the test system is Rattus norvegicus. In words: Half life in Sprague-Dawley rat at 10 mg/kg, po and 3 mg/kg, iv. The note with it: in vivo. Format: ADME, organism-based. The procedure, abridged:
as §4

Series [34] can be described thus: AUC in Beagle dog at 10 mg/kg, po. It is filed as ADME, organism-based, Canis lupus familiaris. Further details: dose 10 mg/kg, route oral. The note with it: plasma. The procedure, abridged: as §2
The subject of series [35] is Human immunodeficiency virus 1. The series is described as follows: Antiviral activity against HIV1 with reverse transcriptase G190S mutant in presence of 40% normal human serum. Format: functional, organism-based.
Series [36] in a line: AUC in rhesus monkey at 10 mg/kg, po. Format: ADME, organism-based, Macaca mulatta. Further details: dose 10 mg/kg, route oral. The note with it: plasma.
Series [37] relates to Human immunodeficiency virus 1. In words: Antiviral activity against HIV1 with reverse transcriptase K103N/P225H mutant in presence of 40% normal human serum. It is filed as functional, organism-based.
In series [38] the test system is Human immunodeficiency virus 1. The series is described as follows: Antiviral activity against HIV1 with reverse transcriptase K103N/Y181C/G190A mutant in presence of 40% normal human serum. Format: functional, organism-based.
In series [39] the test system is Human immunodeficiency virus 1. The series is described as follows: Antiviral activity against HIV1 with reverse transcriptase F227L mutant in presence of 40% normal human serum. It is filed as functional, organism-based.
The target of series [40] is Human immunodeficiency virus type 1 reverse transcriptase (Human immunodeficiency virus 1, UniProt Q72547, Y181C). In words: Inhibition of HIV1 RT polymerase Y181C mutant by SPA.
In series [41] the target is Human immunodeficiency virus type 1 reverse transcriptase (Human immunodeficiency virus 1, UniProt Q72547, K103N). In words: Inhibition of HIV1 RT polymerase K103N mutant by SPA.
Series [42] concerns the target Human immunodeficiency virus type 1 reverse transcriptase (Human immunodeficiency virus 1, UniProt Q72547). The series is described as follows: Inhibition of wild type HIV1 RT polymerase by SPA.

Consider `N#Cc1cc(Cl)cc(Oc2cc(OCc3n[nH]c4ccccc34)ccc2Cl)c1`, for which the IC95 in [1] was determined as 33 nM; in series [2], 114 nM; in series [3] it was 22.6 nM; in series [4], 102 nM.
A word on the IC50: it is the concentration that inhibits the measured activity by half. A word on the bioavailability: it is the share of a dose that reaches the circulation, judged against a reference dose that is usually intravenous. What is called AUC is the area under the concentration-time curve, a measure of exposure. Broadly, the solubility is the concentration that dissolves in the medium under given conditions. Consider `N#Cc1cc(Cl)cc(Oc2cc(OCc3n[nH]c4nc(N)ccc34)ccc2Cl)c1`, for which the IC50 in [5] was determined as 4.2 nM; in [6], 147 nM; in series [9], 1.8 nM; in series [10], 5.6 nM; in [12], 10.1 nM; in series [15] it was 1.5 nM. Also, the IC50 in series [16] was 84 nM; in series [17], 14.8 nM; in series [18], 9.6 nM; in series [20] it was more than 1000 nM; in series [21], 9.6 nM; in series [22] it was 1.35 nM. The IC50 stood at 5 nM in [24]; 4.4 nM in series [31]; 7.6 nM in [35]; 1.2 nM in series [37]; 98.3 nM in series [38]; 0.7 nM in series [39]. Also, the t1/2 in the series with Canis familiaris [7] turned out to be 3.9 h; in the series with Rattus norvegicus it was 3.5 h. Also, the bioavailability came to 47% in series [8], 1% in series [13] and 52% in series [32]. For the same compound, the figures for the AUC in [11], in [34] and in series [36] were 22.7 µM·h, 31.3 µM·h and 0.3 µM·h, respectively. The compound also returned a solubility in [14] of 10 µg/mL (≈ 23.5 µM). Also, the Activity result in the series filed under Canis familiaris [19], in the series filed under Canis familiaris [23] and in the series listed under Canis familiaris [25] was “Non-toxic” in each case. Further, the IC95 in series [1] was found to be 11.4 nM; in series [2] it was 34 nM; in [3] it was 8.4 nM; in series [4], 19 nM. In addition, the clearance in series [26] came to 5.8 mL/min/kg; in [27], 15.8 mL/min/kg; in series [28], 9 mL/min/kg. The Vd in series [29] was 1.7 L/kg; in series [30] it was 1.9 L/kg; in [33], 2 L/kg.
As to `N#Cc1cc(Cl)cc(Oc2cc(OCc3n[nH]c4ccncc34)ccc2Cl)c1`, the IC50 in series [40] was found to be 6.2 nM; in series [41], 3.8 nM; in series [42], 1.2 nM. Besides, the IC95 in series [1] was determined as 922 nM; in [2], 307 nM; in [3], 169 nM; in series [4], 278 nM.
